Measurements: ChEMBL document CHEMBL6134770, “Miniaturized click chemistry and direct screening facilitate the discovery of triazole piperazine SARS-CoV-2 Mpro inhibitors with improved metabolic stability” (RSC Med Chem, 2025)
The source made the active and inactive calls. No rule for the calls is given here.

Tests used:
[1] = Metabolic stability in rat liver microsome assessed as half life measured up to 60 mins in presence of NADPH by LC-MS/MS analysis; format: ADME; conditions: liver microsomes
Method in brief: (§1)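 Microsomes (0.5 mg/mL) and 1 μM compound (final) in 100 mM phosphate buffer were prewarmed 5 min at 37 °C. Reactions were started with NADPH-regenerating solution; a no-NADPH control was run. Samples at 0, 5, 15, 30 and 60 min were quenched with cold MeOH:acetonitrile 1:1 containing labetalol/tolbutamide internal standards. Percent remaining is mean of n = 2. t1/2 came from the slope, and CLint was scaled with factor 1800.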

[2] = Metabolic stability in rat liver microsome assessed as intrinsic clearance measured up to 60 mins in presence of NADPH by LC-MS/MS analysis; format: ADME; conditions: liver microsomes; method in brief: as §1
SARS-CoV-2 [3] = assay: Antiviral activity against SARS-CoV-2; format: functional, organism-based; conditions: Severe acute respiratory syndrome coronavirus 2
[4] = system: Severe acute respiratory syndrome coronavirus 2; assay: Inhibition of SARS-CoV-2 Main protease using MCA-AVLQSGFR-Lys(Dnp)-Lys-NH2 as substrate at 5 uM preincubated for 10 mins followed by substrate addition and measured after 10 mins by FRET assay relative to control; conditions: time 20.0 min
[5] = Inhibition of SARS-CoV-2 Main protease using MCA-AVLQSGFR-Lys(Dnp)-Lys-NH2 as substrate preincubated for 10 mins followed by substrate addition and measured after 10 mins by FRET assay; design: species or system Severe acute respiratory syndrome coronavirus 2
Method in brief: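 Mpro (1.5 μM stock) was preincubated with purified compound for 10 min at 37 °C in Tris–HCl/NaCl, pH 7.3. FRET substrate was then added and fluorescence (ex 320/em 405) followed for 10 min. Inhibition was calculated from initial 60 s slopes versus control and blank wells. Compounds were tested at 0.1, 0.5, 1, 5 and 10 μM in three independent experiments, and IC50 was fitted.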

SARS-CoV-2 [6] = assay: Antiviral activity against SARS-CoV-2 infected in African green monkey Vero E6 cells pre-infected with cells for 1 hr followed by compound treatment and measured after 25 to 26 hrs by ELISPOT assay; format: functional, organism-based; conditions: Severe acute respiratory syndrome coronavirus 2, Vero C1008
[7] = Metabolic stability in rat liver microsome assessed as parent compound remaining measured immediately in presence of NADPH by LC-MS/MS analysis; format: ADME; conditions: liver microsomes, read-out: Stability; method in brief: as §1
[8] = Metabolic stability in rat liver microsome assessed as parent compound remaining measured at 5 mins in presence of NADPH by LC-MS/MS analysis; format: ADME; conditions: liver microsomes, read-out: Stability; method in brief: as §1
[9] = Metabolic stability in rat liver microsome assessed as parent compound remaining measured at 15 mins in presence of NADPH by LC-MS/MS analysis; format: ADME; conditions: liver microsomes, read-out: Stability; method in brief: as §1
[10] = Metabolic stability in rat liver microsome assessed as parent compound remaining measured at 30 mins in presence of NADPH by LC-MS/MS analysis; format: ADME; conditions: liver microsomes, read-out: Stability; method in brief: as §1
[11] = Metabolic stability in rat liver microsome assessed as parent compound remaining measured at 60 mins in presence of NADPH by LC-MS/MS analysis; format: ADME; conditions: liver microsomes, read-out: Stability; method in brief: as §1
[12] = Cytotoxicity against African green monkey Vero E6 cells assessed as cell viability measured for 26 hrs by MTS assay; format: toxicity, cell-based, Vero C1008; conditions: chlorocebus sabaeus
Method in brief: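 Vero E6 cells were seeded at 1.7 × 10^4 per well in DMEM/10% FBS for 24 h. They were then exposed to compound in DMEM/5% FBS (final 1% DMSO) for 26 h at 37 °C, 5% CO2. MTS/PMS was added for 4 h and A490 read, minus media blank, normalised to DMSO wells. CC50 was fitted by four-parameter model with bottom fixed at zero, from ≥3 replicates.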

[13] = Drug degradation in rat liver microsome measured within 15 mins in presence of NADPH by LC-MS/MS analysis; format: ADME; conditions: liver microsomes, read-out: Drug degradation; method in brief: as §1

Structure (SMILES) | half-life [1] [min] | CLint scaled [2] [mL/min/kg] | EC50 (SARS-CoV-2 [3]) [µM] | inhibition [4] | IC50 [5] [µM] | EC50 (SARS-CoV-2 [6]) [µM] | remaining at 0 min [7] [%] | remaining at 5 min [8] [%] | remaining at 0.25 h [9] [%] | remaining at 0.5 h [10] [%] | remaining at 1 h [11] [%] | CC50 at 26 h [12] [µM] | metabolised at 0.25 h [13] [%]
O=C(O)Cc1ccccc1Nc1c(Cl)cccc1Cl [DICLOFENAC] | 16.6 | 150 |  |  |  |  |  |  |  |  |  |  | 
Cn1cnc(Cn2c(=O)[nH]/c(=N\c3cc4cn(C)nc4cc3Cl)n(Cc3cc(F)c(F)cc3F)c2=O)n1 |  |  | 0.11 |  |  |  |  |  |  |  |  |  | 
O=C(c1cccnc1)N1CCN(c2ccc(Cl)c(Cl)c2)[C@H](c2cn(-c3ccc(CO)cc3)nn2)C1 | 10.3 | 242 |  | Active | 1.87 | 6.99 | 100 | 70.7 | 36.5 | 13.3 | 5.1 |  | 
O=C(c1cccnc1)N1CCN(c2ccc(Cl)c(Cl)c2)[C@H](c2cn(-c3ccc4c(c3)OCO4)nn2)C1 |  |  |  | Active | 2.23 | 6.32 |  |  |  |  |  | > 100 | 
O=C(NCc1cccs1)[C@@H]1CN(C(=O)c2cccnc2)CCN1c1ccc(Cl)c(Cl)c1 | 2.51 | 994 |  | Active | 0.39 | 1.78 | 100 | 22.7 | 1.56 | 0 | 0 |  | 100
